In ChEMBL document CHEMBL5143681, “Clerodane Diterpenes from Casearia corymbosa as Allosteric GABAA Receptor Modulators” (J Nat Prod, 2022):
Active and inactive are the calls of the source. No cut-off for these calls is given here.

Legend:
Format in all cases: cell-based
[1] = biological target: T1, GABA-A receptor; alpha-1/beta-2/gamma-2 (Homo sapiens, UniProt P14867+P18507+P47870); experiment: Positive allosteric modulation of GABAA alpha1beta2gamma2 receptor (unknown origin) stably expressed in CHO cells assessed as activation of GABA-induced response in presence of GABA by FLIPR assay
T1 sequence (P14867 whole entry): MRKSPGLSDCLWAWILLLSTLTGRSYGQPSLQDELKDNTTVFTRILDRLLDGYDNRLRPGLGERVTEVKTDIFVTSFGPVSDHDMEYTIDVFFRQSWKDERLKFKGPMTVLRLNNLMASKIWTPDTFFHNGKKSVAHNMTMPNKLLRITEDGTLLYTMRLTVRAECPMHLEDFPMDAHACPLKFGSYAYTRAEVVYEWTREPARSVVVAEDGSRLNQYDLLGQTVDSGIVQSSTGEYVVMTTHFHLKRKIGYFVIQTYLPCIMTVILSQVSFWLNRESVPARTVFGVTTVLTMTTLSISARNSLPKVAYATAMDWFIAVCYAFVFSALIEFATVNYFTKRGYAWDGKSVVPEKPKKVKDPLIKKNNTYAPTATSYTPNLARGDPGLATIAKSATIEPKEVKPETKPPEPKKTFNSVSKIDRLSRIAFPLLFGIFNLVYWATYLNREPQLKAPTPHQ
T1 sequence (P47870 whole entry): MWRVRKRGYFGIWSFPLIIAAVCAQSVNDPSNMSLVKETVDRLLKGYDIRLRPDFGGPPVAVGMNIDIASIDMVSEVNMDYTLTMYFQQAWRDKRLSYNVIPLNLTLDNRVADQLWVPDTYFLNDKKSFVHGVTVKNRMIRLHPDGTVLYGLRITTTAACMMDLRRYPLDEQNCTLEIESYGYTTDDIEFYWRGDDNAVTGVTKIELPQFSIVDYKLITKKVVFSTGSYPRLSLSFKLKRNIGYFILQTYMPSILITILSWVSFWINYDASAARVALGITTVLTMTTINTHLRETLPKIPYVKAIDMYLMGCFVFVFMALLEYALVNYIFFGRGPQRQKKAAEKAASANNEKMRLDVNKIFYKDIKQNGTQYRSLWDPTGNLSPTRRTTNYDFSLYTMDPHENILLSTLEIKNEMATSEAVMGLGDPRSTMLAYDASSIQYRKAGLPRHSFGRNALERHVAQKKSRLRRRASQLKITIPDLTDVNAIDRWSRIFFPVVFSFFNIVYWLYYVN
T1 sequence (P18507 whole entry): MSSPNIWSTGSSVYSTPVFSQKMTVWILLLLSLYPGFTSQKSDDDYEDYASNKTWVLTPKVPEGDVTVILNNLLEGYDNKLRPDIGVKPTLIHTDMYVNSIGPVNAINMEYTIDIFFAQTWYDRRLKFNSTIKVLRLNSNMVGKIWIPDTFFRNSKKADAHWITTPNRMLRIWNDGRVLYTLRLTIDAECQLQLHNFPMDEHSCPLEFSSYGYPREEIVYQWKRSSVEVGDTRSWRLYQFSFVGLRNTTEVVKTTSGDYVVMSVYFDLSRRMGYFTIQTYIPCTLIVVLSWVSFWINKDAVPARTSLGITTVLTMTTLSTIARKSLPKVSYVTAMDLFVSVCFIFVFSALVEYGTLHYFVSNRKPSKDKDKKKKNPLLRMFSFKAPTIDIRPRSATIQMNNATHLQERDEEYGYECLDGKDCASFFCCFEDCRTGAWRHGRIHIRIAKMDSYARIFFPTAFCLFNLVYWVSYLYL

[2] = biological target: T2, GABA-A receptor; alpha-1/beta-2/gamma-2 (Homo sapiens) (UniProt P14867+P47870+P18507); experiment: Additive positive allosteric modulation of GABAA alpha1beta2gamma2 receptor (unknown origin) stably expressed in CHO cells assessed as activation of GABA-induced response at 0.5 to 8 uM in presence of diazepam by FLIPR assay; settings: filed as positive allosteric modulator, dose 0.5-8 µM
Procedure, shortened: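 α1β2γ2-CHO cells were run in the FLIPR membrane-potential assay. Activation was the fluorescence change at 270–330 s, normalized to 200 μM GABA. Controls were 2 μM GABA, 200 μM GABA and 0.2% DMSO.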

[3] = biological target: T2, GABA-A receptor; alpha-1/beta-2/gamma-2 (Homo sapiens); experiment: Positive allosteric modulation of GABAA alpha1beta2gamma2 receptor (unknown origin) stably expressed in CHO cells assessed as activation of GABA-induced response at 10 uM in presence of pregnenolone sulfate by FLIPR assay; settings: filed as positive allosteric modulator
Procedure, shortened: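 Compound was held at 10 μM with pregnenolone sulfate at 0.001–10 μM in the FLIPR membrane-potential assay on α1β2γ2-CHO cells, and 2 μM GABA was added at 295 s. The fluorescence change at 270–330 s was normalized to 200 μM GABA. Controls were 2 μM GABA, 200 μM GABA and 0.2% DMSO.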

[4] = biological target: T2, GABA-A receptor; alpha-1/beta-2/gamma-2 (Homo sapiens); experiment: Additive positive allosteric modulation of GABAA alpha1beta2gamma2 receptor (unknown origin) stably expressed in CHO cells assessed as activation of GABA-induced response at 0.5 to 4 uM in presence of allopregnanolone by FLIPR assay; settings: filed as positive allosteric modulator, dose 0.5-4 µM, DDE = dose-dependent effect
Procedure, shortened: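 The FLIPR membrane-potential assay used α1β2γ2-CHO cells. Compound was tested at 0.5, 1.0, 2.0 and 4.0 μM together with a fixed 0.25 μM allopregnanolone, and 2 μM GABA was added at 295 s. The fluorescence change at 270–330 s was normalized to 200 μM GABA. Plates included 2 μM GABA, 200 μM GABA and 0.2% DMSO controls.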

[5] = biological target: T2, GABA-A receptor; alpha-1/beta-2/gamma-2 (Homo sapiens); experiment: Positive allosteric modulation of GABAA alpha1beta2gamma2 receptor (unknown origin) stably expressed in CHO cells assessed as activation of GABA-induced response at 5 uM in presence of flumazenil by FLIPR assay; settings: filed as positive allosteric modulator
Procedure, shortened: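 For the benzodiazepine-site test, α1β2γ2-CHO cells in the FLIPR membrane-potential assay received compound at 5 μM plus flumazenil at 0.001–10 μM, with 2 μM GABA added at 295 s. Activation was the fluorescence change at 270–330 s, normalized to 200 μM GABA. Controls were 2 μM GABA, 200 μM GABA and 0.2% DMSO.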

[6] = biological target: T2, GABA-A receptor; alpha-1/beta-2/gamma-2 (Homo sapiens); experiment: Additive positive allosteric modulation of GABAA alpha1beta2gamma2 receptor (unknown origin) stably expressed in CHO cells assessed as activation of GABA-induced response at 0.5 to 8 uM in presence of etazolate by FLIPR assay; settings: filed as positive allosteric modulator, dose 0.5-8 µM
Procedure, shortened: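 In the FLIPR membrane-potential assay on α1β2γ2-CHO cells, compound at 0.5–8.0 μM was tested with etazolate at a fixed concentration (0.78 μM per the methods). 2 μM GABA was added at 295 s. The fluorescence change at 270–330 s was normalized to 200 μM GABA. Controls were 2 μM GABA, 200 μM GABA and 0.2% DMSO.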

Row | SMILES | EC50 [1] [µM] | also measured
1 | CC1=C2[C@H](/C=C(\C)C(=O)O)CC[C@@H](C)[C@H]2CC1 [VALERENIC ACID] | 12.6 | 
2 | C=CCc1ccc(O)c(-c2cc(CC=C)ccc2O)c1 [MAGNOLOL] | 4.8 | 
3 | O=C(/C=C/C=C/c1ccc2c(c1)OCO2)N1CCCCC1 [PIPERINE] | 5.8 | 

The next molecules have a lower EC50 [1] than those just listed; values first:

Row | EC50 [1] [µM] | SMILES | also measured
4 | 4.6 | C=C/C(C)=C/C[C@]1(C)[C@H](C)C[C@H](OC(C)=O)[C@]23C(=C[C@@H](OC(C)=O)C[C@@H]12)[C@@H](OC(C)=O)O[C@H]3OC(C)=O | 
5 | 1.4 | C=C/C(C)=C/C[C@]1(C)[C@H](C)C[C@H](OC)[C@]23C(=C[C@@H](OC(C)=O)C[C@@H]12)[C@@H](OC(C)=O)O[C@H]3OC(C)=O | Activity [2]: Active; Activity [3]: Active; Activity [4]: Dde; Activity [5]: Active; Activity [6]: Active
6 | 0.5 | C=C/C(C)=C/C[C@]1(C)[C@H](C)C[C@H](O)[C@]23C(=C[C@@H](OC(C)=O)C[C@@H]12)[C@@H](OC(C)=O)O[C@H]3OC(C)=O | 
